Measurements as given in ChEMBL document CHEMBL1148835, “Weak base dispiro-1,2,4-trioxolanes: potent antimalarial ozonides” (Bioorg Med Chem Lett, 2007).
In brackets after ≈: the same amount, converted by molar mass.

Assays:
Plasmodium falciparum [1] = test: Antimalarial activity against chloroquine-sensitive Plasmodium falciparum NF54; type: functional, organism-based
How it was run: (§1)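 In vitro growth assay using asexual P. falciparum cultures, K1 for line 1 and NF54 for line 2. Each value is the mean of 2–3 determinations. Individual measurements differed by less than 50%.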

Plasmodium falciparum [2] = test: Antimalarial activity against chloroquine-resistant Plasmodium falciparum K1; type: functional, organism-based; how it was run: as §1
Plasmodium berghei = test: Antimalarial activity as reduced parasitaemia against Plasmodium berghei infected MORO mice (Mus musculus) at 10 mg/kg peroral dose; type: functional; set-up: scale not given: the % may be the effect or the level left; settings: route oral
How it was run: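 Groups of three P. berghei-infected MORO mice were given a single oral 10 mg/kg dose on day 1 post-infection. Read-out was percent reduction in parasitemia on day 3 post-infection.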

[3] = Bioavailability in Sprague-Dawley rat at 25 mg/kg, po; type: ADME, organism-based; settings: in vivo
Rattus norvegicus = species: Rattus norvegicus; test: Neurotoxicity in rat; type: toxicity, organism-based; settings: in vivo
How it was run: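 Five-day toxicity study in male rats with daily oral administration, including observation for signs of neurotoxicity.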

[4] = target: Voltage-gated inwardly rectifying potassium channel KCNH2 (Homo sapiens, UniProt Q12809); test: Inhibition of hERG by patch clamp assay; type: toxicity
[5] = Half life in Sprague-Dawley rat at 25 mg/kg, iv and 50 mg/kg, po; type: ADME, organism-based; settings: in vivo
How it was run: (§2)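 Rats were dosed 25 mg/kg IV via a jugular cannula in aqueous citrate buffer, pH 3. Separately, 50 mg/kg was given by oral gavage as a suspension in 0.5% w/v aqueous HPMC. Carotid-cannula serial blood samples were centrifuged immediately and the plasma stored at -80 °C. Plasma was assayed by LC/MS against a calibration curve prepared in plasma. Values are the average of 2–3 determinations.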

[6] = Biodistribution in Sprague-Dawley rat at 25 mg/kg, iv and 50 mg/kg, po; type: ADME, organism-based; settings: in vivo; how it was run: as §2
[7] = Plasma clearance in Sprague-Dawley rat at 25 mg/kg, iv and 50 mg/kg, po; type: ADME, organism-based; how it was run: as §2
[8] = Bioavailability in Sprague-Dawley rat at 10 mg/kg, po; type: ADME, organism-based; settings: in vivo
How it was run: (§3)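 Rats were dosed 4 mg/kg IV via a jugular cannula fitted the day before, in 40% v/v propylene glycol, 10% v/v ethanol and water. Separately, 10 mg/kg was given by oral gavage as a suspension in 0.5% w/v aqueous HPMC. Serial blood was drawn via a carotid cannula and the plasma stored at -80 °C. Plasma was quantified by LC/MS against a calibration curve prepared in plasma. Values are the average of 2–3 determinations.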

[9] = Biodistribution in Sprague-Dawley rat at 10 mg/kg, iv and 50 mg/kg, po; type: ADME, organism-based; settings: in vivo
How it was run: (§4)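 Rats were dosed 10 mg/kg IV via a jugular cannula in 10% v/v propylene glycol, 10% v/v ethanol and water. Separately, 50 mg/kg was given by oral gavage as a suspension in 0.5% w/v aqueous HPMC. Serial blood was drawn via a carotid cannula and the plasma stored at -80 °C. LC/MS quantification used a calibration curve prepared in plasma. Values are the average of 2–3 determinations.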

[10] = Plasma clearance in Sprague-Dawley rat at 10 mg/kg, iv and 50 mg/kg, po; type: ADME, organism-based; how it was run: as §4
[11] = Half life in Sprague-Dawley rat at 10 mg/kg, iv and 50 mg/kg, po; type: ADME, organism-based; settings: in vivo; how it was run: as §4
[12] = Half life in Sprague-Dawley rat at 4 mg/kg, iv and 10 mg/kg, po; type: ADME, organism-based; settings: in vivo; how it was run: as §3
[13] = Plasma clearance in Sprague-Dawley rat at 4 mg/kg, iv and 10 mg/kg, po; type: ADME, organism-based; how it was run: as §3
[14] = Biodistribution in Sprague-Dawley rat at 4 mg/kg, iv and 10 mg/kg, po; type: ADME, organism-based; settings: in vivo; how it was run: as §3

Chain of Voltage-gated inwardly rectifying potassium channel KCNH2 (Q12809 whole entry): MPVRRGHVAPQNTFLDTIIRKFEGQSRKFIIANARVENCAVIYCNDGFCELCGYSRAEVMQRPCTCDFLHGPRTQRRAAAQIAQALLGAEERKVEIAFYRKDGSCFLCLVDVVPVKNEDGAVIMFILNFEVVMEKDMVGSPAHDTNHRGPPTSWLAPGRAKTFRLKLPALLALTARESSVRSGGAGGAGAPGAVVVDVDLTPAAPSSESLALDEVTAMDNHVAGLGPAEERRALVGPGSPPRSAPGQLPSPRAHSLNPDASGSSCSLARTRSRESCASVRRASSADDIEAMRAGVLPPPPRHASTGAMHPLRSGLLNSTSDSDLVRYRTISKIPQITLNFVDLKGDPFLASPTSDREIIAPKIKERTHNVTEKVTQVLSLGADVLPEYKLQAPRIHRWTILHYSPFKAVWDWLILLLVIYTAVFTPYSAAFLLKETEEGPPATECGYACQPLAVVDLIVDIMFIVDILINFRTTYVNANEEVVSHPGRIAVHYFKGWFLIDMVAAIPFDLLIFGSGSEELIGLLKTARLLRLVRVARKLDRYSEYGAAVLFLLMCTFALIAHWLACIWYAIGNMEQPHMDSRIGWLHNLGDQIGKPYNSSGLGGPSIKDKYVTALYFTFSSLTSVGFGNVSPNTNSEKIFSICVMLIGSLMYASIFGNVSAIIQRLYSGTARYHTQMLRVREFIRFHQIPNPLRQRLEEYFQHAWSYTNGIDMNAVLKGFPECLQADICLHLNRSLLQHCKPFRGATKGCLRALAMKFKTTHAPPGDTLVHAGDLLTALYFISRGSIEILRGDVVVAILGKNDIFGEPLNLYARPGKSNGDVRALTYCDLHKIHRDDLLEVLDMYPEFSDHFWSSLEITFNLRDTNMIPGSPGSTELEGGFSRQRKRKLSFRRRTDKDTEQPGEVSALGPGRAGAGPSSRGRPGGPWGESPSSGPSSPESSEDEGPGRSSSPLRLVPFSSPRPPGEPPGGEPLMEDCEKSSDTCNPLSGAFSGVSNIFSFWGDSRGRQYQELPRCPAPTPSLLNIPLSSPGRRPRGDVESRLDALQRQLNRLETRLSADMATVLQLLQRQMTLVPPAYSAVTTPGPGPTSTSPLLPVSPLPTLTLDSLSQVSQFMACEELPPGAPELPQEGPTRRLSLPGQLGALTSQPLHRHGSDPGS

| Structure (SMILES) | IC50 (Plasmodium falciparum [1]) [ng/mL] | IC50 (Plasmodium falciparum [2]) [ng/mL] | Activity (Plasmodium berghei) [%] | other results |
| --- | --- | --- | --- | --- |
| c1cn(CC[C@H]2CC[C@]3(CC2)OO[C@]2(O3)C3CC4CC(C3)CC2C4)cn1 | 0.4 (≈ 1.12 nM) | 0.44 (≈ 1.23 nM) |  |  |
| Cl.NCC[C@H]1CC[C@]2(CC1)OO[C@]1(O2)C2CC3CC(C2)CC1C3 | 0.48 | 0.15 |  |  |
| NC(=O)CN(CC(N)=O)C[C@H]1CC[C@]2(CC1)OO[C@]1(O2)C2CC3CC(C2)CC1C3 | 2 (≈ 4.91 nM) | 1.7 (≈ 4.17 nM) | 86 |  |
| C1C2CC3CC1CC(C2)C31OO[C@]2(CC[C@@H](CNC3CC3)CC2)O1.CS(=O)(=O)O (stereo partly drawn) | 0.45 | 0.56 |  |  |
| c1cnn(C[C@H]2CC[C@]3(CC2)OO[C@]2(O3)C3CC4CC(C3)CC2C4)c1 | 1.2 (≈ 3.48 nM) | 1 (≈ 2.9 nM) | 78 |  |
| CS(=O)(=O)O.O=C(O)CNC[C@H]1CC[C@]2(CC1)OOC1(O2)C2CC3CC(C2)CC1C3 (stereo partly drawn) | 17 | 11 |  |  |
| CS(=O)(=O)O.NC[C@H]1CC[C@]2(CC1)OOC1(O2)C2CC3CC(C2)CC1C3 (stereo partly drawn) |  | 0.39 |  | bioavailability [3]: 31%; Activity (Rattus norvegicus): Non-toxic; IC50 [4]: 1800 nM; half-life [5]: 2.5 h; Vd [6]: 39 L/kg; clearance [7]: 177 mL/min/kg |
| NC(=O)CNC[C@H]1CC[C@]2(CC1)OO[C@]1(O2)C2CC3CC(C2)CC1C3 | 0.59 (≈ 1.68 nM) | 0.3 (≈ 0.856 nM) |  | bioavailability [3]: 58%; Activity (Rattus norvegicus): Non-toxic; IC50 [4]: 2700 nM; half-life [5]: 1.57 h; Vd [6]: 13 L/kg; clearance [7]: 102 mL/min/kg |
| O=CN1CCN(C[C@H]2CC[C@]3(CC2)OO[C@]2(O3)C3CC4CC(C3)CC2C4)CC1 |  |  | 99.01 |  |
| CS(=O)(=O)O.NC(=O)CCNC[C@H]1CC[C@]2(CC1)OOC1(O2)C2CC3CC(C2)CC1C3 (stereo partly drawn) | 0.91 | 0.41 | 99.92 |  |
| NC(=O)c1cncn1C[C@H]1CC[C@]2(CC1)OO[C@]1(O2)C2CC3CC(C2)CC1C3 |  |  | 99.77 |  |
| CC(C)(N)CNC[C@H]1CC[C@]2(CC1)OOC1(O2)C2CC3CC(C2)CC1C3.CS(=O)(=O)O.CS(=O)(=O)O (stereo partly drawn) | 0.83 | 0.49 |  |  |
| CS(=O)(=O)O.NOC[C@H]1CC[C@]2(CC1)OOC1(O2)C2CC3CC(C2)CC1C3 (stereo partly drawn) | 20 | 28 | 47 |  |
| CS(=O)(=O)O.c1csc(NC[C@H]2CC[C@]3(CC2)OOC2(O3)C3CC4CC(C3)CC2C4)n1 (stereo partly drawn) | 2.2 | 2.3 |  |  |
| CS(=O)(=O)O.c1ncn(C[C@H]2CC[C@]3(CC2)OOC2(O3)C3CC4CC(C3)CC2C4)n1 (stereo partly drawn) | 1.7 | 0.9 |  |  |
| NC(=O)c1cn(C[C@H]2CC[C@]3(CC2)OO[C@]2(O3)C3CC4CC(C3)CC2C4)cn1 |  |  | 99.76 |  |
| CCOC(=O)NC[C@H]1CC[C@]2(CC1)OO[C@]1(O2)C2CC3CC(C2)CC1C3 | 0.56 (≈ 1.53 nM) |  |  |  |
| OCC[C@H]1CC[C@]2(CC1)OO[C@]1(O2)C2CC3CC(C2)CC1C3 | 0.75 (≈ 2.43 nM) | 0.3 (≈ 0.973 nM) | 89 |  |
| C1C2CC3CC1CC(C2)[C@]31OO[C@@]2(CC[C@H](Cc3nnn[nH]3)CC2)O1 | 55 (≈ 159 nM) | 46 (≈ 133 nM) | 40 |  |
| CN(C)C[C@H]1CC[C@]2(CC1)OOC1(O2)C2CC3CC(C2)CC1C3.CS(=O)(=O)O (stereo partly drawn) | 0.75 | 0.35 |  |  |
| NC(=O)c1ccc(N[C@H]2CC[C@]3(CC2)OO[C@]2(O3)C3CC4CC(C3)CC2C4)cc1 | 1 (≈ 2.51 nM) | 1.1 (≈ 2.76 nM) | 99.98 |  |
| Cl.c1cn(C[C@H]2CC[C@]3(CC2)OO[C@]2(O3)C3CC4CC(C3)CC2C4)cn1 | 1.1 | 1.3 |  | bioavailability [8]: 36%; Vd [9]: 4.1 L/kg; Activity (Rattus norvegicus): Non-toxic; clearance [10]: 60.1 mL/min/kg; half-life [11]: 0.783 h |
| O=C1CN(C[C@H]2CC[C@]3(CC2)OO[C@]2(O3)C3CC4CC(C3)CC2C4)CCN1 | 1.8 (≈ 4.78 nM) | 1.3 (≈ 3.45 nM) |  |  |
| NS(=O)(=O)c1ccc(N[C@H]2CC[C@]3(CC2)OO[C@]2(O3)C3CC4CC(C3)CC2C4)cc1 | 3 (≈ 6.9 nM) | 2.7 (≈ 6.21 nM) | 99.98 |  |
| c1c[nH]c(C[C@H]2CC[C@]3(CC2)OO[C@]2(O3)C3CC4CC(C3)CC2C4)n1 |  |  | 71 |  |
| OC[C@H]1CC[C@]2(CC1)OO[C@]1(O2)C2CC3CC(C2)CC1C3 |  |  |  | half-life [12]: 0.45 h; clearance [13]: 136 mL/min/kg; Vd [14]: 5.3 L/kg |
| NS(=O)(=O)c1ccc(NC[C@H]2CC[C@]3(CC2)OO[C@]2(O3)C3CC4CC(C3)CC2C4)cc1 |  |  | 99.95 |  |
| Cc1ccc(S(=O)(=O)O)cc1.N[C@H]1CC[C@]2(CC1)OO[C@]1(O2)C2CC3CC(C2)CC1C3 | 0.31 |  | 98 |  |
| CC(C)(C)C1CCC2(CC1)OOC1(CCC(CN)CC1)O2.CS(=O)(=O)O (stereo not drawn) | > 100 | > 100 | 0 |  |
